Source: ChEMBL document CHEMBL2396604, “Synthesis and structure activity relationship of tetrahydroisoquinoline-based potentiators of GluN2C and GluN2D containing N-methyl-D-aspartate receptors” (J Med Chem, 2013)

What was measured:
[1] = molecular target: Gamma-aminobutyric acid receptor subunit rho-1 (Homo sapiens) (UniProt P24046); test: Activity at human recombinant GABA(C) receptor expressed in Xenopus oocytes assessed as effect on GABA-induced activation at 3 uM by two-electrode voltage clamp technique relative to control; format: cell-based; settings: Oocyte
Method in brief: (§1)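 Two-electrode voltage clamp of Xenopus oocytes injected with 1–5 ng cRNA and kept in Barth's solution at 15°C for 2–5 days. Oocytes were perfused with 90 mM NaCl, 1.0 KCl, 0.5 BaCl2, 0.005 EDTA, 10 HEPES, pH 7.4, 23°C, and held at -40 mV. Compound was co-applied at 3 µM with agonist from 20 mM DMSO stocks, final DMSO 0.05–0.5%.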

[2] = molecular target: Neuronal acetylcholine receptor subunit alpha-7 (Homo sapiens) (UniProt P36544); test: Activity at human recombinant alpha7 nAChR expressed in Xenopus oocytes assessed as effect on acetylcholine-induced activation at 3 uM by two-electrode voltage clamp technique relative to control; format: cell-based; settings: Oocyte; method in brief: as §1
[3] = molecular target: Histamine H1 receptor (Homo sapiens) (UniProt P35367); test: Inhibition of H1 histamine receptor (unknown origin) at 5 uM by psychoactive drug screening programme assay
Method in brief: (§2)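 Radioligand binding screen run by PDSP. Displacement of ligand binding was measured with test compound at 5 µM, n=4 per target.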

[4] = molecular target: Muscarinic acetylcholine receptor M3 (Homo sapiens) (UniProt P20309); test: Inhibition of M3 receptor (unknown origin) at 5 uM by psychoactive drug screening programme assay; method in brief: as §2
[5] = molecular target: Alpha-2C adrenergic receptor (Homo sapiens) (UniProt P18825); test: Inhibition of adrenergic alpha2C receptor (unknown origin) at 5 uM by psychoactive drug screening programme assay; method in brief: as §2
[6] = molecular target: Glutamate receptor 2 (Rattus norvegicus) (UniProt P19491); test: Activity at rat recombinant GluA2 receptor expressed in Xenopus oocytes assessed as effect on glutamate-induced response at 3 uM by two-electrode voltage clamp technique relative to control; format: cell-based; settings: Oocyte; method in brief: as §1
Chain of Glutamate receptor 2 (Rattus norvegicus) (P19491 whole entry): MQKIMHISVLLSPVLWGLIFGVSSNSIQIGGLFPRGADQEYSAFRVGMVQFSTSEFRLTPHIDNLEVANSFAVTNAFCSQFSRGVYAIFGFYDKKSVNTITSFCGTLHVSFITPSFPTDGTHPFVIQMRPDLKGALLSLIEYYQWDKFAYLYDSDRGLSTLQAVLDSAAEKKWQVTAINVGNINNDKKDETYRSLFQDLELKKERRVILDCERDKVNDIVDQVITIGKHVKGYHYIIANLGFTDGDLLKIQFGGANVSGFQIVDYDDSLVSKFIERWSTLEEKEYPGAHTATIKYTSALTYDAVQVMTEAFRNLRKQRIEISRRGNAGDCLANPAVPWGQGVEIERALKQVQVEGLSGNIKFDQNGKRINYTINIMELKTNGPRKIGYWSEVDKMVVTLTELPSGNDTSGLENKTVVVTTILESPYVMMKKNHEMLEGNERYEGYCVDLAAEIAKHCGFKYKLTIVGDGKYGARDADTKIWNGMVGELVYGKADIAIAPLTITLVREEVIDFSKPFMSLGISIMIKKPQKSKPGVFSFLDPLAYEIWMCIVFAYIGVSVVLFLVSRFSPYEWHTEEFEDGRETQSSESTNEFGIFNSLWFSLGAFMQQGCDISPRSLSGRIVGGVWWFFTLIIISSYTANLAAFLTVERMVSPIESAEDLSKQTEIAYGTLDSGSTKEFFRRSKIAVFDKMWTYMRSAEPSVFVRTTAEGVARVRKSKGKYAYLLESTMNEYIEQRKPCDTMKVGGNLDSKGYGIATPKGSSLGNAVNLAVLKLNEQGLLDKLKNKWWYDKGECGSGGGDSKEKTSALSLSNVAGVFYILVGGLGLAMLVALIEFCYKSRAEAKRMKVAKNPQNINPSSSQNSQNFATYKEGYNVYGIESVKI

[7] = molecular target: Alpha-2B adrenergic receptor (Homo sapiens) (UniProt P18089); test: Inhibition of adrenergic alpha2B receptor (unknown origin) at 5 uM by psychoactive drug screening programme assay; method in brief: as §2
[8] = molecular target: 5-hydroxytryptamine receptor 6 (Homo sapiens) (UniProt P50406); test: Inhibition of serotonin 5-HT6 receptor (unknown origin) at 5 uM by psychoactive drug screening programme assay
[9] = molecular target: Delta-type opioid receptor (Homo sapiens) (UniProt P41143); test: Inhibition of delta opioid receptor (unknown origin) at 5 uM by psychoactive drug screening programme assay; method in brief: as §2
[10] = molecular target: Glutamate receptor ionotropic, kainate 2 (Rattus norvegicus) (UniProt P42260); test: Activity at rat recombinant GluK2 receptor expressed in Xenopus oocytes assessed as effect on glutamate-induced response at 3 uM by two-electrode voltage clamp technique relative to control; format: cell-based; settings: Oocyte; method in brief: as §1
Chain of Glutamate receptor ionotropic, kainate 2 (Rattus norvegicus) (P42260 whole entry): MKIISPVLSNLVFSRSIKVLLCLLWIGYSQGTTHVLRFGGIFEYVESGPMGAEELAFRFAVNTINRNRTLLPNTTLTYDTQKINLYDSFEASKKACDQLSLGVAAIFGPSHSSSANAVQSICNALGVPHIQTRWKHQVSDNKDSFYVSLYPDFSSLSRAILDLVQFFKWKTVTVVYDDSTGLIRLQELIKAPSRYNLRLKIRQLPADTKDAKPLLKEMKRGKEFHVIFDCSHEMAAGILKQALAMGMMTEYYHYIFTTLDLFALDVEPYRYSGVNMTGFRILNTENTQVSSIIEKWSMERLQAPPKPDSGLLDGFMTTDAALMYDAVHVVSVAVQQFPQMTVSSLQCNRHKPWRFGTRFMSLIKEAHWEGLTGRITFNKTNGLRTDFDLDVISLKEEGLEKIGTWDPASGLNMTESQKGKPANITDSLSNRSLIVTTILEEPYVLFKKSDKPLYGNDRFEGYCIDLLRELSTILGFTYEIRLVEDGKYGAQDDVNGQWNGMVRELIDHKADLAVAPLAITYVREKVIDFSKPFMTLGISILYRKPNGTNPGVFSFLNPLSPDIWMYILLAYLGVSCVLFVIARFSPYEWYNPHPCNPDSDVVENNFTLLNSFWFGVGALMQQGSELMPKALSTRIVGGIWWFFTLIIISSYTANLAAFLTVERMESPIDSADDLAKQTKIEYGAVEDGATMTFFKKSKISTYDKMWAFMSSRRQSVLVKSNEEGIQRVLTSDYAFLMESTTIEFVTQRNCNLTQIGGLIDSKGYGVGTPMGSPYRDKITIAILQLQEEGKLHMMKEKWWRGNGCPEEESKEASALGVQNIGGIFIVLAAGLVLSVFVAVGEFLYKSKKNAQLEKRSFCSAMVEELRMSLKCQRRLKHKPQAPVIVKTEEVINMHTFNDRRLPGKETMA

[11] = molecular target: Glutamate receptor 3 (Rattus norvegicus) (UniProt P19492); test: Activity at rat recombinant GluA3 receptor expressed in Xenopus oocytes assessed as effect on glutamate-induced response at 3 uM by two-electrode voltage clamp technique relative to control; format: cell-based; settings: Oocyte; method in brief: as §1
[12] = molecular target: Histamine H2 receptor (Homo sapiens) (UniProt P25021); test: Inhibition of H2 histamine receptor (unknown origin) at 5 uM by psychoactive drug screening programme assay; method in brief: as §2
[13] = molecular target: Muscarinic acetylcholine receptor M1 (Homo sapiens) (UniProt P11229); test: Inhibition of M1 receptor (unknown origin) at 5 uM by psychoactive drug screening programme assay; method in brief: as §2
[14] = molecular target: Glutamate NMDA receptor; Grin1/Grin2c (Rattus norvegicus, UniProt P35439+Q00961); test: Activity at rat recombinant GluN1/GluN2C receptor assessed as potentiation of glycine/glutamate-induced activation by two-electrode voltage clamp technique; format: protein-complex assay
[15] = molecular target: Muscarinic acetylcholine receptor M5 (Homo sapiens) (UniProt P08912); test: Inhibition of M5 receptor (unknown origin) at 5 uM by psychoactive drug screening programme assay; method in brief: as §2
[16] = molecular target: Muscarinic acetylcholine receptor M2 (Homo sapiens) (UniProt P08172); test: Inhibition of M2 receptor (unknown origin) at 5 uM by psychoactive drug screening programme assay; method in brief: as §2
[17] = molecular target: 5-hydroxytryptamine receptor 7 (Homo sapiens) (UniProt P34969); test: Inhibition of serotonin 5-HT7 receptor (unknown origin) at 5 uM by psychoactive drug screening programme assay
[18] = molecular target: Alpha-2A adrenergic receptor (Homo sapiens) (UniProt P08913); test: Inhibition of adrenergic alpha2A receptor (unknown origin) at 5 uM by psychoactive drug screening programme assay; method in brief: as §2
[19] = molecular target: Alpha-1A adrenergic receptor (Homo sapiens) (UniProt P35348); test: Inhibition of adrenergic alpha1A receptor (unknown origin) at 5 uM by psychoactive drug screening programme assay; method in brief: as §2
[20] = molecular target: 5-hydroxytryptamine receptor 3A (Homo sapiens) (UniProt P46098); test: Inhibition of serotonin 5-HT3 receptor (unknown origin) at 5 uM by psychoactive drug screening programme assay
Chain of 5-hydroxytryptamine receptor 3A (Homo sapiens) (P46098 whole entry): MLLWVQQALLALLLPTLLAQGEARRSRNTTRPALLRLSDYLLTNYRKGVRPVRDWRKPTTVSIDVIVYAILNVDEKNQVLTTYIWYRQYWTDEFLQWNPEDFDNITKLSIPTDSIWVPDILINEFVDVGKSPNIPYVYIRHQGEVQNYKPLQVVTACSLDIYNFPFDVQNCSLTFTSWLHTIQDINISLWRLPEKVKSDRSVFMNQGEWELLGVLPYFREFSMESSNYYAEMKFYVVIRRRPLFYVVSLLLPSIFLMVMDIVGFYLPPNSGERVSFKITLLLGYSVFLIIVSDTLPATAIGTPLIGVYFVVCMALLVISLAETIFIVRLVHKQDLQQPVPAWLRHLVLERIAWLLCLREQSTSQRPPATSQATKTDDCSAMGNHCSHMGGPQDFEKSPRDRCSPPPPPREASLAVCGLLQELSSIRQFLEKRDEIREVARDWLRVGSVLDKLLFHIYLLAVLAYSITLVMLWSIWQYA

[21] = molecular target: D(1B) dopamine receptor (Homo sapiens) (UniProt P21918); test: Inhibition of dopamine D5 receptor (unknown origin) at 5 uM by psychoactive drug screening programme assay; method in brief: as §2
[22] = molecular target: Nicotinic acetylcholine receptor alpha9/alpha10 (Rattus norvegicus) (UniProt P43144+Q9JLB5); test: Activity at rat recombinant alpha9alpha10 nAChR expressed in Xenopus oocytes assessed as effect on acetylcholine-induced response at 3 uM by two-electrode voltage clamp technique relative to control; format: cell-based; settings: Oocyte; method in brief: as §1
[23] = molecular target: P2X purinoceptor 2 (Homo sapiens) (UniProt Q9UBL9); test: Activity at human recombinant purinergic P2X2 receptor expressed in Xenopus oocytes assessed as effect on ATP-induced activation at 3 uM by two-electrode voltage clamp technique relative to control; format: cell-based; settings: Oocyte; method in brief: as §1
Chain of P2X purinoceptor 2 (Homo sapiens) (Q9UBL9 whole entry): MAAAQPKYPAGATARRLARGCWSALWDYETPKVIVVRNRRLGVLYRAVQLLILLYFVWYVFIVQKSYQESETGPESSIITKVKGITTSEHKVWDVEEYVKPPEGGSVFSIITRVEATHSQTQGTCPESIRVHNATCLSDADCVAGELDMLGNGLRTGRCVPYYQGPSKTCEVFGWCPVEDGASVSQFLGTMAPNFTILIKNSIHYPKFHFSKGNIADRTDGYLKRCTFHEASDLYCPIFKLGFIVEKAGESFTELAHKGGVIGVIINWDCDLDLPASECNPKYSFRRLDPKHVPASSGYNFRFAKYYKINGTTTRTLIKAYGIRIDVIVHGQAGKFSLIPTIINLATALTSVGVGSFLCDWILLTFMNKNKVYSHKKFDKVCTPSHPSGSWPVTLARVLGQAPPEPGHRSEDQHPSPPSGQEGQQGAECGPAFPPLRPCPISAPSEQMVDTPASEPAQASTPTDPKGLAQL

[24] = molecular target: Neuronal acetylcholine receptor; alpha3/beta4 (Homo sapiens) (UniProt P30926+P32297); test: Activity at human recombinant alpha3beta4 nAChR expressed in Xenopus oocytes assessed as effect on acetylcholine-induced activation at 3 uM by two-electrode voltage clamp technique relative to control; format: cell-based; settings: Oocyte; method in brief: as §1
[25] = molecular target: Beta-2 adrenergic receptor (Homo sapiens) (UniProt P07550); test: Inhibition of adrenergic beta2 receptor (unknown origin) at 5 uM by psychoactive drug screening programme assay; method in brief: as §2
Chain of Beta-2 adrenergic receptor (Homo sapiens) (P07550 whole entry, looked up): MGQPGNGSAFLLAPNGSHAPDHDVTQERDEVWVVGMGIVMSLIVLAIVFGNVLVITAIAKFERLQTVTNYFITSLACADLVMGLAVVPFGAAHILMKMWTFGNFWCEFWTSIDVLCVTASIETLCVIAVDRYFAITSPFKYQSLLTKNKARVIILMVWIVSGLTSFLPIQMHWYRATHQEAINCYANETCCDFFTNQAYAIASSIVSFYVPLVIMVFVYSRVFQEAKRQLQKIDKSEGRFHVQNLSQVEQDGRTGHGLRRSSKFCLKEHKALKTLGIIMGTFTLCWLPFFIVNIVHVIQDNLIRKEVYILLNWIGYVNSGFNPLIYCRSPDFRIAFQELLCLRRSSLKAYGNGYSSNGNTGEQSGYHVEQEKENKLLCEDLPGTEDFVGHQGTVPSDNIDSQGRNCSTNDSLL

[26] = molecular target: Alpha-1B adrenergic receptor (Homo sapiens) (UniProt P35368); test: Inhibition of adrenergic alpha1B receptor (unknown origin) at 5 uM by psychoactive drug screening programme assay; method in brief: as §2
[27] = molecular target: D(1A) dopamine receptor (Homo sapiens) (UniProt P21728); test: Inhibition of dopamine D1 receptor (unknown origin) at 5 uM by psychoactive drug screening programme assay; method in brief: as §2
[28] = molecular target: 5-hydroxytryptamine receptor 1B (Homo sapiens) (UniProt P28222); test: Inhibition of serotonin 5-HT1B receptor (unknown origin) at 5 uM by psychoactive drug screening programme assay; method in brief: as §2
Chain of 5-hydroxytryptamine receptor 1B (Homo sapiens) (P28222 whole entry): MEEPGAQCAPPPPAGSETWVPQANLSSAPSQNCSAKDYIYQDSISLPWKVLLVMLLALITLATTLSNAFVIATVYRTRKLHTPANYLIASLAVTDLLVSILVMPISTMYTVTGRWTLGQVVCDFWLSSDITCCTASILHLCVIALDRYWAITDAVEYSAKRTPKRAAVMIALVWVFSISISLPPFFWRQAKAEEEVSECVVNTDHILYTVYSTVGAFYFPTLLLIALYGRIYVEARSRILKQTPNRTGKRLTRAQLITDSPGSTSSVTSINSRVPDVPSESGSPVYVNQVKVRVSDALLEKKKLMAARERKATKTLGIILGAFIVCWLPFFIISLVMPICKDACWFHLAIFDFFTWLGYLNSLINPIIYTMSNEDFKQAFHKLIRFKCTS

[29] = molecular target: D(2) dopamine receptor (Homo sapiens) (UniProt P14416); test: Inhibition of dopamine D2 receptor (unknown origin) at 5 uM by psychoactive drug screening programme assay; method in brief: as §2
Chain of D(2) dopamine receptor (Homo sapiens) (P14416 whole entry): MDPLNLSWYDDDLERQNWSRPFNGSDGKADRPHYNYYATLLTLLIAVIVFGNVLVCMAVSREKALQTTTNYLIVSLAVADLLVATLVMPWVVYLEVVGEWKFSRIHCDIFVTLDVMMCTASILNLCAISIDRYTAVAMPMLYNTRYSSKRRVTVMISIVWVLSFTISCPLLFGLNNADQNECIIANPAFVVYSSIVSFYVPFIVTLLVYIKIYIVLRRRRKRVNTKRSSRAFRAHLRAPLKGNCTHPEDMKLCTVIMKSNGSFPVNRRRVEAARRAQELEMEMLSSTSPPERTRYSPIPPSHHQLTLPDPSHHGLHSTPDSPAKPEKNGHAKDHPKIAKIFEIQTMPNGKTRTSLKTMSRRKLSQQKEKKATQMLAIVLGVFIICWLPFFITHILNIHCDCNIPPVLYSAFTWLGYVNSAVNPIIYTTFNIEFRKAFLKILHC

[30] = molecular target: Glutamate receptor ionotropic, kainate 1 (Rattus norvegicus) (UniProt P22756); test: Activity at rat recombinant GluK1 receptor expressed in Xenopus oocytes assessed as effect on glutamate-induced response at 3 uM by two-electrode voltage clamp technique relative to control; format: cell-based; settings: Oocyte; method in brief: as §1
Chain of Glutamate receptor ionotropic, kainate 1 (Rattus norvegicus) (P22756 whole entry): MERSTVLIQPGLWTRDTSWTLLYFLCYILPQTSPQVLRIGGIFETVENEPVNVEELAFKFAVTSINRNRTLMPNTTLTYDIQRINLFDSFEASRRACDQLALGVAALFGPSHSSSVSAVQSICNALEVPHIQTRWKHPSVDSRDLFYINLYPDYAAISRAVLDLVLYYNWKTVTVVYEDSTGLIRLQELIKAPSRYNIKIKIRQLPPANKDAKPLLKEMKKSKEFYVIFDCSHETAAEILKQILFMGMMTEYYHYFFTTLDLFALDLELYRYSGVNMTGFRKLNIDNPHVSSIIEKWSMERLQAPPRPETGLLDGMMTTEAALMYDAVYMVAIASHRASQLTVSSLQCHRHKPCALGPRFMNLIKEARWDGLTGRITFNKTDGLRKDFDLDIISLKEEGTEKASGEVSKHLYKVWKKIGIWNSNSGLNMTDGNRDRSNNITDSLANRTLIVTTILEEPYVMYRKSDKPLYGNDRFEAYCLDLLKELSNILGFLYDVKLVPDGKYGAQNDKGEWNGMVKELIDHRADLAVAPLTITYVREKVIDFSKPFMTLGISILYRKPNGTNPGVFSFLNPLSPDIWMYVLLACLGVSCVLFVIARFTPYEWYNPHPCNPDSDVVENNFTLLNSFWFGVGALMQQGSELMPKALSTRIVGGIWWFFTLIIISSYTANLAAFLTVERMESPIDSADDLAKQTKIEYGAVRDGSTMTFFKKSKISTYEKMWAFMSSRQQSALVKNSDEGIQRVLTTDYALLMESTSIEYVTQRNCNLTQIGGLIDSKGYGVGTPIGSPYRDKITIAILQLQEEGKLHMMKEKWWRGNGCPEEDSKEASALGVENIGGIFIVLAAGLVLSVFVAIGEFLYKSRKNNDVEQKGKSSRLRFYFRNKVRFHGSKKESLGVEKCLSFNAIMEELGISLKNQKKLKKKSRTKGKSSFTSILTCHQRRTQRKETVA

## COc1ccc(OCC2c3ccc(OCc4ccccc4)cc3CCN2C(=O)c2cccc(Br)c2)cc1 (stereo not given)
[1]
  Activity: 99%
[2]
  Activity: 90%
[3]
  inhibition: < 50%
[4]
  inhibition: < 50%
[5]
  inhibition: < 50%
[6]
  Activity: 97%
[7]
  inhibition: < 50%
[8]
  inhibition: < 50%
[9]
  inhibition: < 50%
[10]
  Activity: 98%
[11]
  Activity: 99%
[12]
  inhibition: < 50%
[13]
  inhibition: < 50%
[14]
  EC50: 300 nM
[15]
  inhibition: < 50%
[16]
  inhibition: < 50%
[17]
  inhibition: < 50%
[18]
  inhibition: < 50%
[19]
  inhibition: < 50%
[20]
  inhibition: < 50%
[21]
  inhibition: < 50%
[22]
  Activity: 92%
[23]
  Activity: 94%
[24]
  Activity: 95%
[25]
  inhibition: < 50%
[26]
  inhibition: < 50%
[27]
  inhibition: < 50%
[28]
  inhibition: < 50%
[29]
  inhibition: < 50%
[30]
  Activity: 101%
